The values that follow come from paper PMC10370593 (Chemical Science, 2023).

“Also recorded” adds a separate entry of the source.

The test system of one data set is CD24 gene. Kind of data set: Relative gene expression in Notch1 silenced MDA-MB-231 by real-time PCR. Type of data set: cell-based, human. The note with it: MDA-MB-231, 72 h, RT-PCR; AB36_siRNA MR 50, metformin 200 μM; mean of n = 3. In general terms: Real-time PCR tracks product formation cycle by cycle.
Data set [1] deals with MDA-MB-231 cells. In words: MTT cytotoxicity for IC50 and combination index. Type of data set: cell-based. The conditions noted are these: Homo sapiens, MDA-MB-231, 72 h. The method, boiled down: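 MTT viability assay in MDA-MB-231 cells at 72 h. The IC50 of the test compound came from a dose range analysed in CompuSyn. For the combination, five test compound doses (200–450 μM) were paired with a fixed dose of lipopeptide–Notch1 siRNA complex. Combination index was derived by the Chou–Talalay method. Data are mean ± SEM, n = 3.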

The test system of another data set is CD44 gene. Kind of data set: Relative gene expression in Notch1 silenced MDA-MB-231 by real-time PCR. Format: cell-based, human. The note with it: MDA-MB-231, 72 h, RT-PCR; AB36_siRNA MR 50, metformin 200 μM; mean of n = 3.
A further data set has as its system MMP-2 gene. Described as above. Format: cell-based, human. The conditions noted are these: MDA-MB-231, 72 h, RT-PCR; AB36_siRNA MR 50, metformin 200 μM; mean of n = 3.
In another data set the test system is Notch1 gene. Kind of data set: Gene silencing by real-time PCR. Format: cell-based, human. The note with it: 72 h, MDA-MB-231, MR50 (1.25 μM lipopeptide, 25 nM Notch1 siRNA), RT-PCR, mean ± SEM of three.
The next data set deals with Erk2 gene. In words: Gene silencing by real-time PCR. Format: cell-based, human. The note with it: 72 h, MDA-MB-231, MR50, RT-PCR, mean ± SEM of three.
The subject of a further data set is Erk1 gene. In words: Gene silencing by real-time PCR. Type of data set: cell-based, human. The note with it: mean ± SEM of three.
In data set [2] the test system is MDA-MB-231 cells. In words: Uptake studies by ApoTome microscopy. Format: cell-based, human. The conditions noted are these: MR 50, 6 h incubation at 37 °C.
The test system of data set [3] is MDA-MB-231 cells. In words: Cellular uptake by flow cytometry. Type of data set: cell-based, human. The note with it: DY-547 labelled siRNA, MR 50, 1 h incubation. The method, boiled down:
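MDA-MB-231 cells were incubated 1 h with complexes of FAM-labelled lipopeptide (1.25 μM) and DY-547-labelled siRNA (25 nM), MR 50. Complexes were pre-formed by mixing and resting 30 min at room temperature. Uptake was read by flow cytometry in the FITC and PE channels, with single-label complexes used for compensation. Samples were run in duplicate; values are mean ± SEM of two replicates.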
Background: A flow cytometer gives signals particle by particle.

The subject of the next data set is trypsin. In words: Protease stability of lipopeptides. Type of data set: in vitro ADME. The note with it: 0.1 μg trypsin, protocol of ref. 14.
The next data set concerns Notch1 protein. In words: Immunostaining of Notch1 protein. Format: cell-based, human. The note with it: MDA-MB-231, 72 h, MR50, TRITC signal versus untreated vehicle. In a few lines: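 MDA-MB-231 cells were seeded at 14000 per well on etched coverslips and left overnight. They were then transfected with unlabelled lipopeptide (1.25 μM) complexed to Notch1-silencing siRNA (25 nM), MR 50, for 72 h. Untreated cells served as vehicle. Notch1 was detected by immunofluorescence.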

The subject of another data set is HUVEC. In words: Cellular uptake by flow cytometry. Format: cell-based, human. The conditions noted are these: DY-547 labelled siRNA, MR 50, 1 h incubation, hard to transfect primary cells, two replicates.
The mark [4] stands for this setting: 48 h, MDA-MB-231, MR50 (1.25 μM lipopeptide, 25 nM Erk1/2 siRNA), RT-PCR.

Usually IC50 stands for the concentration needed to halve the response being measured. Consider `CN(C)C(=N)N=C(N)N` [metformin], for which, in the data set with CD24 gene, the “relative expression of the CD24 gene” value is “did not show any changes”. In addition, the IC50 in the data set on MDA-MB-231 cells [1] was 374 µM. The “relative expression of the CD44 gene” value with CD44 gene is “did not show any changes”. Also, the “relative expression of the MMP-2 gene” value with MMP-2 gene was “did not show any changes”.

With “FAM-^γAbu-Arg- Lys-N^ε(stearyl)-Arg-Sar-Arg-Gpn-Arg- Lys-N^ε(stearyl)-Arg-Sar-Arg-NH2 [AB32]”, the “Knockdown percentage, Notch1” value in the data set on Notch1 gene is 73.1 ± 2.8%. Besides, the “Knockdown percentage, Erk2” value with Erk2 gene was 60.3 ± 3.2%. Also, the “Knockdown percentage, Erk1” value is listed as 51.6 ± 7.4% in the data set with Erk1 gene (setting [4]) and 70.6 ± 2.3% in the data set with Erk1 gene (72 h, MDA-MB-231, MR50, RT-PCR).

Turning to “FAM-γAbu-Arg- C^α-Octylgly -Arg-Sar-Arg-Gly-Arg- Lys-N^ε(D-alpha-Tocopherol succinyl)-Arg-Sar-Arg-NH2 [AB18]”, in the data set with Notch1 gene, the “Knockdown percentage, Notch1” value came to 90.8 ± 3.06%. The “cytosolic distribution of siRNA compared with HiPerFect” value with MDA-MB-231 cells [2] is listed as “higher levels of cytosolic distribution of siRNA”. Moreover, in the data set with Erk2 gene, the “Knockdown percentage, Erk2” value is 85.9 ± 16.7%. Moreover, the “Knockdown percentage, Erk1” value in the data set with Erk1 gene (setting [4]) is given as 62.6 ± 12.5%; in the data set on Erk1 gene (72 h, MDA-MB-231, MR50, RT-PCR), 89.1 ± 6.3%. In the data set on MDA-MB-231 cells [3], the “siRNA internalization (ranking among designed lipopeptides)” value is listed as “highest siRNA internalization; also recorded: highest level of siRNA”. Moreover, the “siRNA internalization relative to HiPerFect_siRNA” value with MDA-MB-231 cells [3] (two replicates) came to 1.79 times.

Consider “FAM-γAbu-Arg- Lys-N^ε(1-Pyrenebutyryl)-Arg-Sar-Arg-Gly-Arg- Lys-N^ε(1-Pyrenebutyryl)-Arg-Sar-Arg-NH2 [AB17]”, for which, in the data set with Notch1 gene, the “Knockdown percentage, Notch1” value was 82.5 ± 5.6%. The “Knockdown percentage, Erk2” value in the data set with Erk2 gene came to 75.8 ± 5.1%. The “Knockdown percentage, Erk1” value in the data set with Erk1 gene (setting [4]) was determined as 67.9 ± 7.6%; in the data set on Erk1 gene (72 h, MDA-MB-231, MR50, RT-PCR) it was 85.9 ± 8.8%.

For “FAM-γAbu-Arg-C^α-Octylgly-Arg-Sar-Arg-Gly-Arg-Lys-N^ε(1-Adamantyl)-Arg-Sar-Arg-NH2 [AB29]”, in the data set with Notch1 gene, the “Knockdown percentage, Notch1” value is recorded as 50.5 ± 7.7%. The “Knockdown percentage, Erk2” value in the data set on Erk2 gene was determined as 59.8 ± 7.2%. Moreover, the “Knockdown percentage, Erk1” value in the data set with Erk1 gene (setting [4]) is 52.6 ± 10.2%; with Erk1 gene (72 h, MDA-MB-231, MR50, RT-PCR) it was 58.8 ± 10.9%. Also, the “siRNA internalization (ranking among designed lipopeptides)” value in the data set on MDA-MB-231 cells [3] was “much lower efficiency; also recorded: lowest amount of siRNA”.

On to “PEG9-Arg- C^α-Octylgly -Arg-Sar-Arg-Gly-Arg-Lys- N^ε(D-alpha-Tocopherol succinyl)-Arg-Sar-Arg-NH2 [AB36]”, for which, in the data set on trypsin, the “time at which degradation by trypsin starts” value was 1 to 3 h and the “time at which lipopeptide is completely degraded by trypsin” value was 6 h. In addition, the “Notch1 protein expression by immunofluorescence” value with Notch1 protein is “significantly lowered”. Also, in the data set with HUVEC, the “cellular internalization of siRNA relative to HiPerFect” value is reported as 1.53 times.

For “c[-Arg-^DHis-Arg-^DHis-Arg-Lys{Lys(linoleyl)2}-Arg-^DHis-Arg-^DHis-Arg-Glu-]-Lys(FAM)-NH2 (head to tail) [Peptide 6, reference compound]”, the “Knockdown percentage, Notch1” value in the data set with Notch1 gene is reported as 80.9 ± 1.6%. Moreover, the “Knockdown percentage, Erk2” value in the data set on Erk2 gene was determined as 71.6 ± 9.4%. For the same molecule, the “Knockdown percentage, Erk1” value in the data set on Erk1 gene (setting [4]) amounted to 31.2 ± 2.2%; with Erk1 gene (72 h, MDA-MB-231, MR50, RT-PCR), 78.1 ± 2.0%.
